RAM inhibit: blocks the yeast RAM network; 190,000 compounds, 1.8% hits; inhibition, % at 50 µM; S. cerevisiae dse1pr::URA3 reporter, 5-FOA growth OD615, 2 d; analog-sensitive cbk1-as2 kinase mutant strain;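 active = inhibition above a set limit, 3 SD over mean compound inhibition, cut at about 8.4% in these data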;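 also: 0% = DMSO-only wells with no growth and 100% = 10 µM 1-NA-PP1 full growth; inhibition rescues growth on 5-FOA so higher OD means more RAM inhibition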
WT yeast gro inh: growth inhibition of WT yeast, mitochondrial fusion screen; inhibition, % at 10 µM; 190,000 compounds, 2.1% hits; mitochondrial fusion phenotypic screen, WT strain; in the data active = inhibition above about 58%; tested in S. cerevisiae
ABCG2 inh: blocks JC-1 efflux by human ABCG2 transporter; Q9UNQ0; inhibition, % at 6.6 µM; AID 1325; IgMXP3 cells, flow cytometry; 190,000 compounds, 0.1% hits;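 active = inhibition above 80%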;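 also: 0% = DMSO and 100% = nicardipine control wells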
Target sequence (Q9UNQ0 whole entry, looked up): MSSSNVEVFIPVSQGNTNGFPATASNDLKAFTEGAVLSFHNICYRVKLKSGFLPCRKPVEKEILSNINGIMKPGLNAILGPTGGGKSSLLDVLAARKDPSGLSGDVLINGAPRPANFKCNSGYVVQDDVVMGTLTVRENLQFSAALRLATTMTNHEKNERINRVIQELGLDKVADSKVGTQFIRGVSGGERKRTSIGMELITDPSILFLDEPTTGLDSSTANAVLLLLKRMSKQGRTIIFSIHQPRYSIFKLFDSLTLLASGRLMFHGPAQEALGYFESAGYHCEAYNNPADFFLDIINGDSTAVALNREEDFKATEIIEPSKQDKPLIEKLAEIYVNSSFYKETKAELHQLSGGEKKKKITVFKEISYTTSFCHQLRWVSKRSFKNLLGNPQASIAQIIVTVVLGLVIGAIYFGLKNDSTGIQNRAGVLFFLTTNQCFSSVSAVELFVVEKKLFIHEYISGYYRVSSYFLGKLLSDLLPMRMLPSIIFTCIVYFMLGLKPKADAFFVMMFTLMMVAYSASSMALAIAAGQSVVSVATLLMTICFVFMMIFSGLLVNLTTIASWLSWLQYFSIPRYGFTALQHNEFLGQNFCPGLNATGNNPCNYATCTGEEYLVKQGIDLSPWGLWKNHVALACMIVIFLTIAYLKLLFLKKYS
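test system = two drug-resistant human cell lines, ABCG2 and ABCB1 | amount = 3 million cells/mL final, two lines in 1:1 ratio | reagent = JC-1 transporter substrate | doses = one concentration, 6.6 µM final | incubation = 10 min at 25 °C | signal = flow cytometric JC-1 green MFI at 530 nm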
ABCB1 block: human ABCB1 inhibition, ABCG2 as counter-screen; inhibition, % at 6.6 µM; AID 1326; 190,000 compounds, 0.067% hits; P08183; CCRF-Adr cells, JC-1 efflux, flow cytometry; in the data active = inhibition above about 40%;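 also: 0% = vehicle and 100% = reference inhibitor; higher value means more JC-1 retained so stronger ABCB1 efflux block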
L major viab: Leishmania major promastigote growth inhibition | Leishmania major promastigotes, resazurin fluorescence viability | inhibition, % at 10 µM | 200,000 compounds, 9% hits | AID 1063; in the data active = inhibition above about 50%;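 also: promastigotes grown with compound for 44 hours at 28 °C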
Active calls of the source: *; · = no result shown. Hits are enriched below; roughly 12% of the tested compounds scored in any of these assays.

SMILES	RAM inhibit	WT yeast gro inh	ABCG2 inh	ABCB1 block	L major viab
O=C1CSC(c2c(F)cccc2Cl)N1c1cccc(F)c1 (centres undefined)	-1	7	3	1	88*
O=C(Cn1ccc(C(F)(F)F)n1)N=Nc1c(O)[nH]c2ccccc12	1	17	23	1	-3
O=C(COc1ccc(-c2ccccc2)cc1)N/N=C/c1cc(O)ccc1Br	1	96*	-1	0	70*
c1ccc2c(c1)[nH]c1c(N3CCSCC3)ncnc12	1	40	2	1	86*
C=CCSc1nc(N)c(C(=O)Nc2ccccc2OC)cc1C(=O)Nc1ccccc1	0	-3	2	0	-1
Cc1ccc(S(=O)(=O)n2nc(C)cc2C)cc1	0	2	2	1	-1
Cc1cc(C)n2nc(CC(=O)NCc3ccc(F)cc3)nc2n1	0	2	-1	0	-5
COC(=O)c1ccc(NC(=O)CN2CCN(c3ccccc3)CC2)cc1	2	5	6	1	3
CCN(CC)c1ccc(NC(=O)c2ccccc2F)cc1S(=O)(=O)Nc1ccccc1OC	1	15	-2	-1	100*
Cc1ccc(Nc2nc(N3CCOCC3)c3ccccc3n2)cc1	1	45	0	0	88*
c1ccc(-c2nnc(-c3ccccn3)nc2NC2CCCCC2)cc1	-1	63*	2	0	100*
O=C1COc2ccc(C(=O)/C=C/c3ccccc3)cc2N1	6	11	20	1	84*
C/C(=N\Nc1nc2c(s1)CCCC2)c1ccccc1	0	43	-1	0	52*
O=C(c1ccccc1)c1cc(F)c(N2CCOCC2)cc1Cl	1	2	1	0	-2
CS(=O)(=O)N(Cc1ccccc1)c1ccc(C(=O)N2CCN(c3cccc(Cl)c3)CC2)cc1	3	20	1	1	73*
O=C(N/N=C/c1cc(Br)cc(Br)c1O)c1cccc(N2CCCC2=O)c1	2	-4	-2	-1	3
O=C(O)CCC(=O)c1ccc(-c2ccccc2)cc1	-1	-10	0	1	-5
Cc1cc(/C=C\c2ccccc2)nc2ccccc12	1	71*	6	1	14
Cc1cc(=O)[nH]c(N/N=C/c2ccccc2C(F)(F)F)n1	3	-10	0	0	1
CCOc1cc(N2CCOCC2)c(OCC)cc1NC(=O)c1ccc(OC(C)C)cc1	8.8*	1	3	0	4
CCN1CCN(CC(O)COc2cccc(OC)c2)CC1 (centres undefined)	0	-10	-1	0	2
COc1c(Cl)cc(Cl)cc1/C=C/C(=O)c1ccc(NC(=O)c2cccs2)cc1	1	24	-2	0	100*
Cn1c(=O)c2c(ncn2CC(O)CNc2cccc(Cl)c2)n(C)c1=O (centres undefined)	1	-4	6	1	3
Cc1ccc(CNC(=O)CSc2c3c(nc4ccc(Cl)cc24)CCCC3)o1	4	-1	76	5	15
O=C(NCCN1CCOCC1)c1cccc(Cl)c1	1	2	2	0	-2
SMILES	RAM inhibit	WT yeast gro inh	ABCG2 inh	ABCB1 block	L major viab
CCOc1cc(/C=N/N2CCOCC2)ccc1OCc1ccc(C(=O)OC)o1	0	10	6	1	-2
CC(=O)Nc1ccccc1OC(C)C(=O)NC(C)c1ccc(F)cc1 (centres undefined)	-1	1	5	1	-2
Cn1c(-c2cccc(OCc3ccccc3)c2)nc2c1c(=O)[nH]c(=O)n2Cc1ccccc1	0	-8	8	1	-3
CCN(CC)CCCNC(=O)C1CCN(C(=O)c2cc3sccc3n2Cc2ccc(F)cc2)CC1	2	-12	-1	0	99*
CCOC(=O)CSC1=NC(=O)/C(=C/c2ccc(OC)cc2)S1	1	18	1	1	26
COc1ccccc1C(=O)NCC(=O)N/N=C/c1cc(Br)ccc1OC(=O)/C=C\c1ccco1	3	26	3	4	92*
CCOCCCNCc1ccc(OC)cc1	1	-10	2	1	32
Cc1c(C(=O)NCc2ccc(S(N)(=O)=O)cc2)oc2ccc(Cl)cc12	3	9	4	0	-3
CC(C)CNC(=S)Nc1ccc(Oc2ccccc2)cc1	3	63*	5	0	1
Cc1nn(C2CCS(=O)(=O)C2)c(Cl)c1/C=C/C(=O)OCC(=O)c1c[nH]c2ccccc12 (centres undefined)	4	-13	-8	0	60*
COc1ccc(C2CC(=O)c3cnc(NC(=O)c4ccccc4OC)nc3C2)c(OC)c1 (centres undefined)	4	10	2	1	86*
OC1(c2cccc(C(F)(F)F)c2)CCNCC1	1	4	7	1	60*
Oc1ccc(/C=N/Nc2cc(N3CCCC3)nc(N3CCCC3)n2)cc1O	2	-26	-2	-1	99*
CNC(=O)COC(=O)/C=C/c1cccc(F)c1	0	-7	27	2	-5
Cc1ccc(Nc2nc3nonc3[nH]c2=O)cc1Cl	1	64*	-5	-1	4
Cc1cccn2cc(COc3ccc(-c4ccccc4)cc3)nc12	0	80*	10	0	7
O=C(NCCc1c[nH]c2ccccc12)C(=O)NCC1OCCCN1S(=O)(=O)c1ccccc1 (centres undefined)	1	-18	6	0	8
O=c1[nH]c2ccc(S(=O)(=O)NCc3ccccc3)cc2[nH]1	1	-11	-1	0	-4
N/C(Cc1cccc2ccccc12)=N\OC(=O)c1cccs1	2	5	-2	0	58*
COc1ccc(NC(=O)C23CC4CC(C2)CC(n2cnc(Br)n2)(C4)C3)cc1OC	2	-7	1	0	-3
CCOC(=O)C1=C(C)Nc2sc(C(=O)c3ccc(C)cc3)c(N)c2C1c1ccc(C(=O)OC)cc1 (centres undefined)	7	32	-2	2	81*
CC1(C)CC(=O)C2=C(C1)NC1=C(C(=O)c3ccccc31)C2c1ccc(O)cc1 (centres undefined)	5	-17	8	1	-13
CCNCc1cc(OCC)c(OCC(=O)NCCc2ccccc2)cc1Cl	1	14	1	0	99*
O=C(OCc1ccc2c(c1)OCO2)c1cccc(S(=O)(=O)N2CCCCC2)c1	8.6*	22	7	0	55*
Cc1ccc(N(C)C(=O)c2ccc3c(Cl)c4c(nc3c2)CCC4)cc1C	-1	83*	18	6	16
SMILES	RAM inhibit	WT yeast gro inh	ABCG2 inh	ABCB1 block	L major viab
CC(=O)Nc1cccc(C(=O)/C=C/c2ccc(/C=C/C(=O)c3cccc(NC(C)=O)c3)cc2)c1	3	1	9	-1	80*
Cc1cccc(N(CC(=O)NCc2ccc(F)cc2)C(=O)c2csnn2)c1C	0	4	6	2	0
CCOC(=O)Cc1csc(NC(=S)NC(=O)c2ccc([N+](=O)[O-])cc2)n1	4	3	45	1	75*
O=C(O)CCCCCNC(=O)c1ccccc1	0	-8	2	1	-4
CCC(CC)C(=O)c1c[nH]c(C(=O)OC)c1	1	6	1	0	1
CCC(COC(=O)Nc1cccc(C)c1)NC(=O)OCC(C)C (centres undefined)	0	-10	43	1	17

Screening data deposited in PubChem BioAssay by several laboratories.
